Results reported in ChEMBL document CHEMBL1221219, “Selective blockade of 2-arachidonoylglycerol hydrolysis produces cannabinoid behavioral effects” (Nat Chem Biol, 2009).
Active and inactive are the calls of the source. The rule behind the calls is not given here.

Assays:
Mus musculus [1] = test: Analgesic activity against CB1 receptor deficient C57B1/6J mouse at 16 mg/kg, ip; format: functional, organism-based; design: dose 16 mg/kg
In short: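 Male C57Bl/6J mice, 6-8 weeks, 20-26 g, given 16 mg kg^-1 i.p. in 4:1 v/v PEG300:Tween80 at 4 μl g^-1; vehicle controls received PEG300:Tween80 alone. Cannabinoid effects were scored in the tetrad test.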

Mus musculus [2] = test: Change in monopalmitoylglycerol levels in intraperitoneally dosed C57B1/6J mouse brain by LC-MS; format: functional, organism-based
In short: (§1)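 Male C57Bl/6J mice given 4, 8, 16 or 40 mg kg^-1 i.p. in 4:1 PEG300:Tween80 at 4 μl g^-1, or vehicle, and killed after 4 h. Whole-brain lipids were quantified by LC-MS.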

Mus musculus [3] = test: Inhibition of PAFAH-1Bb in C57B1/6J mouse brain membrane at 16 mg/kg, ip after 4 hrs by competitive activity-based protein profiling-MudPIT method; format: functional, organism-based; design: dose 16 mg/kg
In short: (§2)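 After i.p. dosing in 4:1 PEG300:Tween80, male C57Bl/6J mice were killed at 4 h. Brain membrane proteomes from treated and vehicle mice were labelled with FP-biotin. Labelled proteins were enriched on avidin, digested on-bead with trypsin and analysed by multidimensional LC-MS. Proteins were identified by SEQUEST, and dosed samples were compared with vehicle.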

[4] = molecular target: T1, Fatty-acid amide hydrolase 1 (Mus musculus) (UniProt O08914); conditions: C57B1/6J, Brain, Membrane, 10 uM
T1 sequence (whole entry): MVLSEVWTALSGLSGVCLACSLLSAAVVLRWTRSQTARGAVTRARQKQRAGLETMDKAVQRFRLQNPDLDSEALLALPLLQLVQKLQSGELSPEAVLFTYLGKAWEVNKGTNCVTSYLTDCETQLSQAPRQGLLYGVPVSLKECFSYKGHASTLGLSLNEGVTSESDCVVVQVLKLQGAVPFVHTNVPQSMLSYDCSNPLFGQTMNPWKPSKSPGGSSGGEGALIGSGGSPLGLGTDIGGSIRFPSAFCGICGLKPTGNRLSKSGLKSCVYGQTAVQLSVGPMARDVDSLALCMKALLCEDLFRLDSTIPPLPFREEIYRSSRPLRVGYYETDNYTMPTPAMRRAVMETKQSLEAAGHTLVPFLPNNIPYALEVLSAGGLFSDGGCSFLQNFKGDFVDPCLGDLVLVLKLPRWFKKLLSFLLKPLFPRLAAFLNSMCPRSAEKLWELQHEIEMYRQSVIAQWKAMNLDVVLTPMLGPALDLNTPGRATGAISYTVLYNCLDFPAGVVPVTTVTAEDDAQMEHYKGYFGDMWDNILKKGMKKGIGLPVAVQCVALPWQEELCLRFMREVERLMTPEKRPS

[5] = molecular target: Cannabinoid receptor 2 (Homo sapiens) (UniProt P34972); test: Displacement of [3H]CP-55940 from CB2 expressed in CHO cells after 90 mins by liquid scintillation; format: cell-based
Mus musculus [6] = test: Inhibition of FAAH in C57B1/6J mouse brain membrane assessed as elevated level of anandamide at 10 mg/kg, ip by competitive activity-based protein profiling method; format: functional, organism-based; design: dose 10 mg/kg
Mus musculus [7] = test: Antinociceptive activity against formalin-induced pain in C57B1/6J mouse assessed as paw lifting or licking during late phase (20-40 mins) at 40 m/kg, po administered 2 hrs before formalin challenge pretreated with rimonabant; format: functional, organism-based
Mus musculus [8] = test: Inhibition of APT2 in C57B1/6J mouse brain membrane at 16 mg/kg, ip after 4 hrs by competitive activity-based protein profiling-MudPIT method; format: functional, organism-based; design: dose 16 mg/kg
In short: (§3)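 Mice were dosed 16 mg kg^-1 i.p. or vehicle and killed at 4 h. Brain membrane proteomes were labelled with FP-biotin, avidin-enriched, trypsin-digested on bead, analysed by multidimensional LC-MS and identified by SEQUEST.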

Mus musculus [9] = test: Change in N-acylethanolamine level in C57B1/6J mouse brain at 16 mg/kg, ip by LC-MS; format: functional, organism-based; design: dose 16 mg/kg
In short: (§4)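 Mice received 16 mg kg^-1 i.p. in 4:1 PEG300:Tween80 and were killed at 0.5, 1, 2, 4, 8 and 24 h. Brain lipids, including N-acylethanolamines, MAGs, free fatty acids and arachidonic acid, were measured by LC-MS.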

Mus musculus [10] = test: Change in palmitic acid in intraperitoneally dosed C57B1/6J mouse brain by LC-MS; format: functional, organism-based; in short: as §1
Mus musculus [11] = test: Change in mono-oleoylglycerol levels in intraperitoneally dosed C57B1/6J mouse brain by LC-MS; format: functional, organism-based; in short: as §1
Mus musculus [12] = test: Inhibition of BAT5 in C57B1/6J mouse brain membrane at 16 mg/kg, ip after 4 hrs by competitive activity-based protein profiling-MudPIT method; format: functional, organism-based; design: dose 16 mg/kg; in short: as §3
Mus musculus [13] = test: Decrease in arachidonic acid levels in C57B1/6J mouse brain at 16 mg/kg, ip by LC-MS; format: functional, organism-based; design: dose 16 mg/kg; in short: as §4
Mus musculus [14] = test: Inhibition of AARE in C57B1/6J mouse brain membrane at 16 mg/kg, ip after 4 hrs by competitive activity-based protein profiling-MudPIT method; format: functional, organism-based; design: dose 16 mg/kg; in short: as §3
Mus musculus [15] = test: Inhibition of JZL184 induced immobility in C57B1/6J mouse at 16 mg/kg, ip; format: functional, organism-based; design: dose 16 mg/kg
Mus musculus [16] = test: Inhibition of GPID in C57B1/6J mouse brain membrane at 16 mg/kg, ip after 4 hrs by competitive activity-based protein profiling-MudPIT method; format: functional, organism-based; design: dose 16 mg/kg; in short: as §2
Mus musculus [17] = test: Inhibition of ABHD3 in C57B1/6J mouse brain membrane at 16 mg/kg, ip after 4 hrs by competitive activity-based protein profiling-MudPIT method; format: functional, organism-based; design: dose 16 mg/kg; in short: as §3
[18] = molecular target: T2, Diacylglycerol lipase-beta (Homo sapiens) (UniProt Q8NCG7); test: Inhibition of recombinant DAGLbeta expressed in HEK293 cells assessed as hydrolysis of 1-stearoyl-2-arachidonoyl-glycerol to 2-AG at 10 uM after 30 mins by LC-MS method; format: cell-based
T2 sequence (whole entry): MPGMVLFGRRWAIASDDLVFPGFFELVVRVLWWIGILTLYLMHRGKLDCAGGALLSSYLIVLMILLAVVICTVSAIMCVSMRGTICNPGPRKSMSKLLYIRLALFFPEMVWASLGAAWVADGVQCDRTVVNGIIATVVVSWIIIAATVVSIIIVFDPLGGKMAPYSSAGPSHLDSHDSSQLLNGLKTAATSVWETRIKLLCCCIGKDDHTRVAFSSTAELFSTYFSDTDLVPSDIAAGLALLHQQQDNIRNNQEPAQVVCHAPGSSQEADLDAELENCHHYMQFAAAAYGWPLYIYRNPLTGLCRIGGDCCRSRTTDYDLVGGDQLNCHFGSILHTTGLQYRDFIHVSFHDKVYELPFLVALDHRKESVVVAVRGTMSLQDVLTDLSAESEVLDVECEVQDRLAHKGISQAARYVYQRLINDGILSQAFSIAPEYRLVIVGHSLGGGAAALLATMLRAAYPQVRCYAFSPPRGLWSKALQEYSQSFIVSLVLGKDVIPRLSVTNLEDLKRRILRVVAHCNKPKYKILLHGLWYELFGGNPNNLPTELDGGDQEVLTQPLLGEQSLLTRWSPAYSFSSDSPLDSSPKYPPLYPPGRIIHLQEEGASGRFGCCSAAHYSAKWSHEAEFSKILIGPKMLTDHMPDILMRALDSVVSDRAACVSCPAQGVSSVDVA

Sequence of Cannabinoid receptor 2 (Homo sapiens) (P34972 whole entry): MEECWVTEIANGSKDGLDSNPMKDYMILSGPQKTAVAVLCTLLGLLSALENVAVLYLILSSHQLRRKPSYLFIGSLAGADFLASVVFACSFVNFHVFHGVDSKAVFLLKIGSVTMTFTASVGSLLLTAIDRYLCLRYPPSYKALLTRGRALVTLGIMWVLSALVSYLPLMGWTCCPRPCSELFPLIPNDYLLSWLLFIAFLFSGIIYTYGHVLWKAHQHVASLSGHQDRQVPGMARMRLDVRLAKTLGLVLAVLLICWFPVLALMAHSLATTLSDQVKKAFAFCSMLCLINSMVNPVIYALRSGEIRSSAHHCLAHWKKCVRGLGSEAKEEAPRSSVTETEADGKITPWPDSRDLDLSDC

## O=C(Oc1ccc([N+](=O)[O-])cc1)N1CCC(C(O)(c2ccc3c(c2)OCO3)c2ccc3c(c2)OCO3)CC1
Mus musculus [1]
  Activity: inactive
Mus musculus [2]
  Activity: inactive
Mus musculus [3]
  inhibition: inactive
[4]
  inhibition: Active
[5]
  Activity: inactive
Mus musculus [6]
  inhibition: Active
Mus musculus [7]
  Activity: inactive
Mus musculus [8]
  inhibition: inactive
Mus musculus [9]
  Activity: inactive
Mus musculus [10]
  Activity: inactive
Mus musculus [11]
  Activity: inactive
Mus musculus [12]
  inhibition: inactive
Mus musculus [13]
  Activity: Active
Mus musculus [14]
  inhibition: inactive
Mus musculus [15]
  inhibition: Active
Mus musculus [16]
  inhibition: inactive
Mus musculus [17]
  inhibition: inactive
[18]
  inhibition: inactive
